# Source: PubChem BioAssay
# Rin1-Abl PPI inh: inhibitors of Rin1-Abl protein binding, primary screen, biochemical, TR-FRET. Tyrosine-protein kinase ABL1 (Homo sapiens) + Ras and Rab interactor 1 (Homo sapiens), …. 360,000 compounds, 0.4% hits. AID 588664, 2011. inhibition, % at 7.35 µM; in the data active means inhibition above about 5%, passing the limit was not always enough
# SUMO HTRF inh: inhibitors of in vitro SUMOylation cascade, primary screen, biochemical, HTRF, uHTS. SUMO-conjugating enzyme UBC9 (Homo sapiens), P63279. HTRF SUMOylation assay, SAE1/SAE2 + UBC9. inhibition, % at 35 µM. 290,000 compounds, 0.36% hits. AID 2006, 2009; in the data active means inhibition above about 50%, passing the limit was not always enough; inconclusive means no clear call, values can overlap the other calls
# PREPL inh: PREPL enzyme inhibitors, primary screen, biochemical, fluorescence polarization; Prolyl endopeptidase-like (Homo sapiens), Q4J6C6; recombinant PREPL, fluorescence polarization activity-based probe; inhibition, % at 5.96 µM; 320,000 compounds, 0.68% hits; AID 2751, 2010; in the data active means inhibition above about 43%;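 further: 0% = enzyme with DMSO and 100% = wells lacking enzyme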
# RBBP9 inhibitor: human RBBP9 inhibitors, primary screen, biochemical, fluorescence polarization, FP-Rh probe, HTS; inhibition, % at 7.94 µM; recombinant RBBP9; 220,000 compounds, 0.2% hits;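 active means inhibition above the campaign mean of all tested compounds plus 3 SD, cut at about 14% in these data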;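 further: plate controls were DMSO wells with RBBP9 for no effect and wells lacking RBBP9 protein for full effect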
#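 Test system: recombinant human RBBP9. Quantity: 2.5 µM RBBP9 dispensing solution, before mixing. Detection: FP readout at 525/598 nm. Reagent: Serine-hydrolase probe FP-Rh, 375 nM pre-mixing. Measure: % inhibition. Control set: DMSO-treated enzyme wells and wells lacking RBBP9. Buffer or medium: Tris-NaCl-Pluronic buffer, pH 8.0. Times: preincubation 30 min plus labeling 45 min at 25 °C.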
# UBC13 polyUb: UBC13 polyubiquitin chain formation inhibitors, primary screen, biochemical, TR-FRET, uHTS; inhibition, % at 20 µM; 330,000 compounds, 0.47% hits; AID 485273, 2010; in the data active means inhibition above about 45%, passing the limit was not always enough; inconclusive means no clear call, values can overlap the other calls
# Target sequence (P61088 whole entry, looked up): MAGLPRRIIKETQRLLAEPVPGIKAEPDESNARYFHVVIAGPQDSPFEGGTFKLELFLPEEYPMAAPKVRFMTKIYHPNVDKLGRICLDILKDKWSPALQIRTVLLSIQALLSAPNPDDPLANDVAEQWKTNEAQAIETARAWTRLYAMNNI
# ALR inh: inhibitors of human ALR sulfhydryl oxidase, primary screen, biochemical, H2O2 detection, HRP-luminol luminescence, single point; FAD-linked sulfhydryl oxidase ALR (Homo sapiens), P55789; purified ALR, DTT oxidation; inhibition, % (concentration not given with the values); 290,000 compounds, 3.8% hits; AID 485317, 2010;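 active means mean replicate inhibition above about 79%, with every replicate also reaching it, limit read from the data; inconclusive means only one of the two criteria met; inactive means mean below limit and not every replicate reaching it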
# Target sequence (P55789 whole entry, looked up): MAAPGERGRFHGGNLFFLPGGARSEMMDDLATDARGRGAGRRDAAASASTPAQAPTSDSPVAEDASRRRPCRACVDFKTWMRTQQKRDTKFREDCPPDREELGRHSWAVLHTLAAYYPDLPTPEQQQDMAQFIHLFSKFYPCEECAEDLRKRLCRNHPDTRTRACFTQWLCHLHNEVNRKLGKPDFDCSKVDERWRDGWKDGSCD
# * = called active by the depositor; ? = inconclusive; . = no result given. Compounds with a hit are over-represented: about 4.3% of the library has one in this group of screens.
SMILES,Rin1-Abl PPI inh,SUMO HTRF inh,PREPL inh,RBBP9 inhibitor,UBC13 polyUb,ALR inh
COc1ccc(C2=NN(c3ccccc3)C(=O)/C2=C\c2ccc(O)c(OC)c2)cc1,-3.0,73.7*,-3.1,-11.5,-144.5,-13.7
Cc1ccc(Cl)cc1NC(=S)NCCCSC1CCCCC1,0.2,-11.3,-0.4,-12.1,4.0,-0.9
CCn1cc(SCC(=O)NCC2CCCO2)c2ccccc21 (centres undefined),-0.9,-2.5,-10.3,.,-1.6,98.2*
CCCC(=O)N(Cc1cc2cc(OC)ccc2[nH]c1=O)c1ccc(OC)cc1,-2.8,.,.,.,.,.
CCOC(=O)/C(=N\Nc1cc(Cl)ccc1Cl)N1CCOCC1,-0.2,-15.0,8.7,2.3,-5.2,97.6*
COc1ccc(-c2nc(CSCC(=O)N3CCc4ccccc4C3)c(C)o2)cc1OC,0.1,13.3,9.4,-6.3,9.7,98.5*
Nc1cccc(-c2csc(-n3ncc(C(=O)O)c3C(F)(F)F)n2)c1,-3.0,12.9,1.3,.,1.2,98.9*
COc1ccc(Cc2n[nH]c(=S)n(N)c2=O)cc1,-6.2,28.8,6.6,-9.5,-6.6,0.9
Cc1nn(-c2ccccc2)c2c1C(c1c(C)[nH]c(C#N)c1C)C(C#N)=C(N)O2 (centres undefined),6.0,74.7*,8.5,3.2,-5.0,14.3
CCc1cc(C(=O)NNC(=O)CCN2CCN(c3ccccc3)CC2)sc1C,-0.8,9.2,8.2,.,-1.3,1.5
CCOC(=O)/C=C1/SCC(=O)N1CC(=O)c1ccc[nH]1,1.4,.,.,.,.,.
COc1cnc(-c2ccccn2)nc1Oc1ccccc1Cl,-6.3,6.1,35.0,-4.9,-6.8,97.8*
COc1cc(/C=N/NS(=O)(=O)c2ccc(C)c([N+](=O)[O-])c2)ccc1O,-4.2,11.7,8.5,-3.7,-14.7,99.4*
COc1ccc(Nc2nc(OC)nc(OC)n2)cc1,-1.4,17.1,2.6,.,-10.4,14.1
C[C@H]1CN([C@@H](C)CO)C(=O)c2cc(Br)cnc2O[C@H]1CN(C)C(=O)c1ccccn1,-0.6,.,.,.,.,.
COc1ccc(C(=O)O)cc1S(=O)(=O)NCc1ccccn1,1.6,5.8,-2.8,.,5.6,-8.6
O=C1SCCC1NS(=O)(=O)c1ccc([N+](=O)[O-])cc1 (centres undefined),-1.0,6.8,10.6,.,-0.8,-12.2
O=C(NC(Cc1c[nH]c2ccccc12)C(=O)O)c1cccc(S(=O)(=O)N2CCCCC2)c1 (centres undefined),-0.8,.,.,.,.,.
COc1ccc(/C=C2/C(=O)N(c3ccccc3)N=C2C)cc1,8.1*,.,12.4,.,-35.7,-10.1
S=C(Nc1ccc(Nc2ccccc2)cc1)N1CCN(c2ncccn2)CC1,3.4,-18.1,20.9,-4.7,14.3,98.3*
O=c1c2ccccc2oc2cc(NCCCN3CCOCC3)ccc12,1.3,54.6*,8.2,.,15.7,3.8
CC(CN1CCN(c2ccccc2)CC1)c1ccccc1 (centres undefined),-3.5,-2.7,-7.2,-6.4,-8.6,97.5*
O=C(Nc1cc(F)c(Br)cc1F)c1ccc(Cl)cc1,1.8,4.8,-8.9,-3.1,-1.1,-3.6
CC1(C)CC(=O)C(C(c2ccncc2)C2C(=O)CC(C)(C)CC2=O)C(=O)C1,-2.9,-4.7,5.3,-7.7,-10.9,.
CCOC(=O)Cc1csc(NC(=O)Cc2ccc([N+](=O)[O-])cc2)n1,0.2,-4.6,-1.7,1.0,1.1,98.3*
CCOC(=O)C1CCN(Cc2cnc(Oc3ccc(N)cc3)s2)CC1,-0.4,3.5,19.6,1.7,-3.9,97.8*
CCOC(=O)c1ccc(NC(=O)C(C)Sc2nc(O)c(-c3ccccc3)c(=O)[nH]2)cc1 (centres undefined),0.0,13.8,5.4,-4.4,5.3,98.6*
CO/N=C\CC(=O)Nc1ccc(Oc2ccccc2)cc1,-0.4,-10.6,8.7,-6.6,3.3,-22.3
c1ccc2scnc2c1,2.1,.,.,.,.,.
